Reference: ChEMBL document CHEMBL5131563, “Accelerated Identification of Cell Active KRAS Inhibitory Macrocyclic Peptides using Mixture Libraries and Automated Ligand Identification System (ALIS) Technology” (J Med Chem, 2022)
*1 amine or outer side, *2 acyl side, *3 side chain or, on linkers, in order; H or OH if unused. Where a SMILES comes first, the peptide text is derived from it. Bridges are numbered along the chain shown (N, C = ends). [ ]: non-standard residue; d: D form. X1 = O=C([C@@H]1[C@H](c2ccccc2)CCN1[*:1])[*:2]; Ala(4-thiazolyl) = N[C@@H](Cc1cscn1)C(=O)O; Bip = N[C@@H](Cc1ccc(-c2ccccc2)cc1)C(=O)O; hPhe = N[C@@H](CCc1ccccc1)C(=O)O; Cha = N[C@@H](CC1CCCCC1)C(=O)O; Nle = CCCC[C@H](N)C(=O)O; Nva = CCC[C@H](N)C(=O)O

Columns and labels:
[1] = biological target: T1, GTPase KRas (Homo sapiens, UniProt P01116, G12D); assay: Inhibition of recombinant biotinylated KRAS G12D mutant (unknown origin) assessed as inhibition of SOS-catalyzed nucleotide exchange preincubated for 60 mins followed by addition of human SOS protein and unlabeled GTP and measured after 60 mins by TR-FRET analysis
Procedure, shortened: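 Biotinylated KRAS G12D was treated in EDTA buffer (1 h, RT), then loaded at 90 nM with 900 nM Bodipy-GDP and 15 nM Tb-streptavidin in Mg2+ buffer, HEPES pH 7.5 (6 h, RT). It was used at 1.5 nM assay solution with a 10-point, 3-fold DMSO compound series for 60 min at RT. A solution of 120 nM human SOS plus GTP was added for 60 min. The read-out was TR-FRET at 520/495 nm, normalized to DMSO and saturating-inhibitor controls, with a 4-parameter fit.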

[2] = Stability in human HeLa cell homogenate assessed as half life by LC-MS/MS analysis; assay type: ADME, cell-based
Procedure, shortened: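 HeLa cells suspended at 1 × 10^6 cells/mL, probe-sonicated on ice until homogeneous, stored frozen at –20 °C. Peptides incubated with homogenate (1 × 10^6 cells/mL equivalent); peptide loss over time quantified by LC-MS/MS to derive t1/2.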

[3] = biological target: T1, GTPase KRas; assay: Inhibition of KRAS in human ASPC1 cells harboring KRAS G12D mutant assessed as inhibition of ERK phosphorylation incubated for 2 hrs by AlphaScreen-based […] assay; assay type: cell-based
Procedure, shortened: (§1)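 AsPC-1 cells (KRAS G12D) were seeded at 15 000 cells/well in phenol-red-free RPMI with 10% FBS and 25 mM HEPES, then incubated overnight at 37 °C and 5% CO2. Medium was switched to serum-free before dosing. Cells were given a dose–response titration for 2 or 18 h at 37 °C, washed and lysed with protease inhibitors. Phospho-ERK and total ERK were read by AlphaScreen SureFire multiplex, using the pERK/total ERK ratio. Curves were fit with a 4-parameter logistic.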

[4] = biological target: T1, GTPase KRas; assay: Inhibition of KRAS in human ASPC1 cells harboring KRAS G12D mutant assessed as inhibition of ERK phosphorylation incubated for 18 hrs by AlphaScreen-based […] assay; assay type: cell-based; procedure, shortened: as §1

T1 sequence (P01116 whole entry G12D): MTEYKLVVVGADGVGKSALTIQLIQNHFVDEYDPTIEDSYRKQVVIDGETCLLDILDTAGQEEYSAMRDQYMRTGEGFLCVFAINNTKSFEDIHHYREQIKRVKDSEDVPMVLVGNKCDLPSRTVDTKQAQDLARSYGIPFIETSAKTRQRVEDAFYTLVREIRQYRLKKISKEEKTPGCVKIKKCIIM

Compound: CC[C@H](C)[C@@H]1NC(=O)[C@H](Cc2ccc(O)cc2)NC(=O)[C@H](CC(C)C)NC(=O)[C@@H]2CCCN2C(=O)[C@@H](NC(=O)[C@H](CCCNC(=N)N)NC(=O)[C@H](CCCNC(=N)N)NC(C)=O)CSSC[C@@H](C(=O)N[C@@H](CCCNC(=N)N)C(=O)N[C@@H](CCCNC(=N)N)C(N)=O)NC(=O)[C@H](C(C)C)NC(=O)[C@@H]2CCCN2C(=O)[C@H](CC(=O)O)NC(=O)[C@H](C(c2ccccc2)c2ccccc2)NC(=O)[C@H](CO)NC1=O
- IC50 [1]: 251 nM
- half-life [2]: 30 min

Compound: CCC[C@@H]1NC(=O)[C@H](CC2CCCCC2)NC(=O)[C@H](CC(C)C)NC(=O)[C@@H]2CCCN2C(=O)[C@@H](NC(=O)[C@H](CCCNC(=N)N)NC(=O)[C@H](CCCNC(=N)N)NC(C)=O)CSSC[C@@H](C(=O)N[C@@H](CCCNC(=N)N)C(=O)N[C@@H](CCCNC(=N)N)C(N)=O)NC(=O)[C@H](C(C)C)NC(=O)[C@@H]2CCCN2C(=O)[C@H](CC(=O)O)NC(=O)[C@H](Cc2ccc(O)cc2)NC(=O)[C@H](CO)NC1=O (Ac-RRCPL[Cha][Nva]SYDPVCRR-NH2; disulfide 3-13)
- IC50 [1]: > 11100 nM
- half-life [2]: 27 min

Compound: CCCC[C@@H]1NC(=O)[C@H]([C@@H](C)CC)NC(=O)[C@H](Cc2ccc(O)cc2)NC(=O)[C@H](CC(C)C)NC(=O)[C@@H]2CCCN2C(=O)[C@@H](NC(=O)[C@H](CCCNC(=N)N)NC(=O)[C@H](CCCNC(=N)N)NC(C)=O)CSSC[C@@H](C(=O)N[C@@H](CCCNC(=N)N)C(=O)N[C@@H](CCCNC(=N)N)C(N)=O)NC(=O)[C@H](C(C)C)NC(=O)[C@@H]2CCCN2C(=O)[C@H](CC(=O)O)NC(=O)[C@H](Cc2ccc(O)cc2)NC1=O (Ac-RRCPLYI[Nle]YDPVCRR-NH2; disulfide 3-13)
- IC50 [1]: > 11100 nM
- half-life [2]: 25 min

Compound: CC[C@H](C)[C@@H]1NC(=O)[C@H](CCc2ccccc2)NC(=O)[C@H](CC(C)C)NC(=O)[C@@H]2CCCN2C(=O)[C@@H](NC(=O)[C@H](CCCNC(=N)N)NC(=O)[C@H](CCCNC(=N)N)NC(C)=O)CSSC[C@@H](C(=O)N[C@@H](CCCNC(=N)N)C(=O)N[C@@H](CCCNC(=N)N)C(N)=O)NC(=O)[C@H](C(C)C)NC(=O)[C@@H]2CCCN2C(=O)[C@H](CC(=O)O)NC(=O)[C@H](Cc2ccc(O)cc2)NC(=O)[C@H](CO)NC1=O (Ac-RRCPL[hPhe]ISYDPVCRR-NH2; disulfide 3-13)
- IC50 [1]: 1390 nM
- half-life [2]: 37 min

Compound: CC[C@H](C)[C@@H]1NC(=O)[C@H](Cc2ccc(-c3ccccc3)cc2)NC(=O)[C@H](CC(C)C)NC(=O)[C@@H]2[C@H](c3ccccc3)CCN2C(=O)[C@@H](NC(=O)[C@H](CCCNC(=N)N)NC(=O)[C@H](CCCNC(=N)N)NC(C)=O)CSSC[C@@H](C(=O)N[C@@H](CCCNC(=N)N)C(=O)N[C@@H](CCCNC(=N)N)C(N)=O)NC(=O)[C@H](C(C)C)NC(=O)[C@@H]2CCCN2C(=O)[C@H](CC(=O)O)NC(=O)[C@H](Cc2ccc(O)cc2)NC(=O)[C@H](CO)NC(=O)[C@H](C)NC1=O (Ac-RRC[X1]L[Bip]IASYDPVCRR-NH2; disulfide 3-14)
- IC50 [1]: < 1 nM
- half-life [2]: > 372 min
- IC50 [3]: 3.8 µM
- IC50 [4]: 3.9 µM

Compound: CC[C@H](C)[C@@H]1NC(=O)[C@H](CC2CCCCC2)NC(=O)[C@H](CC(C)C)NC(=O)[C@@H]2CCCN2C(=O)[C@@H](NC(=O)[C@H](CCCNC(=N)N)NC(=O)[C@H](CCCNC(=N)N)NC(C)=O)CSSC[C@@H](C(=O)N[C@@H](CCCNC(=N)N)C(=O)N[C@@H](CCCNC(=N)N)C(N)=O)NC(=O)[C@H](C(C)C)NC(=O)[C@@H]2CCCN2C(=O)[C@H](CC(=O)O)NC(=O)[C@H](Cc2ccc(O)cc2)NC(=O)[C@H](CO)NC1=O (Ac-RRCPL[Cha]ISYDPVCRR-NH2; disulfide 3-13)
- IC50 [1]: 161 nM
- half-life [2]: 21 min

Compound: CC[C@H](C)[C@@H]1NC(=O)[C@H](Cc2ccc(O)cc2)NC(=O)[C@H](CC(C)C)NC(=O)[C@@H]2CCCN2C(=O)[C@@H](NC(=O)[C@H](CCCNC(=N)N)NC(=O)[C@H](CCCNC(=N)N)NC(C)=O)CSSC[C@@H](C(=O)N[C@@H](CCCNC(=N)N)C(=O)N[C@@H](CCCNC(=N)N)C(N)=O)NC(=O)[C@H](C(C)C)NC(=O)[C@@H]2CCCN2C(=O)[C@H](CC(=O)O)NC(=O)[C@H](Cc2ccc(O)cc2)NC(=O)[C@H](Cc2cscn2)NC1=O (Ac-RRCPLYI[Ala(4-thiazolyl)]YDPVCRR-NH2; disulfide 3-13)
- IC50 [1]: 2270 nM
- half-life [2]: 22 min
